Screening data deposited in PubChem by several laboratories.
This is a sample that favours compounds with a hit; in the whole collection about 2.2% have one here.
Diaphorase act = compounds boosting diaphorase resazurin reduction – biochemical, uHTS, resorufin fluorescence, counter-screen for diaphorase-coupled primary assays, primary screen | Diaphorase/resazurin coupled assay, 16 min; active compounds read high; 1 = vehicle wells, 0 = NADH-free wells | activation factor at 20 µM | 190,000 compounds, 0.005% hits | AID 1229, 2008;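 active = diaphorase activity raised at least twofold by the compound at 20 µM; inactive = activation factor below 2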
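System – purified diaphorase enzyme from Clostridium kluyveri · Input – enzyme 0.07 U/mL final · Also added – final NADH 0.114 mM, resazurin 0.1 mM · Measured by – fluorescence of resorufin, 544 nm excitation, 590 nm emission · Timing – 16 min enzyme reaction, ambient temperature · Measure – resorufin increase flagging diaphorase activators or reducers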
ROMK mod = ROMK potassium channel modulators, primary screen, cell-based, thallium flux, MLSMR library; AID 1918, 2009; B-score at 10 µM; 130,000 compounds, 2% hits; Tet-inducible ROMK, thallium flux fluorescence; actives lie on both sides; ATP-sensitive inward rectifier potassium channel 1 (Homo sapiens), P48048;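 active = signal ratio slope over the read window, or its plate-corrected B-score, at least 3 SD from the plate mean, either direction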;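 also: B-score of the F/F0 ratio slope over 7 to 12 s after thallium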
Target sequence (P48048 whole entry, looked up): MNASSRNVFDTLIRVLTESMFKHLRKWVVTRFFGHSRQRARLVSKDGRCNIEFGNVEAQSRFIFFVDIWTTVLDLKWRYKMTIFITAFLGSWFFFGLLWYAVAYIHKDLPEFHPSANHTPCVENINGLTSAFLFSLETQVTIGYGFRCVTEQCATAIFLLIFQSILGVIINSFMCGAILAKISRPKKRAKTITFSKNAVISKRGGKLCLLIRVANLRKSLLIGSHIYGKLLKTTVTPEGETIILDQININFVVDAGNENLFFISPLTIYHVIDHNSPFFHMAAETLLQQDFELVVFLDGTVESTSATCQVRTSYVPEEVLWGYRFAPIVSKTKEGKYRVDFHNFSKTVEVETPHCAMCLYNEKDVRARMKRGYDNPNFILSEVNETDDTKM
PMI activator = activators of human PMI, primary screen, biochemical, fluorescence intensity, near-Km mannose 6-phosphate; purified human PMI, coupled resazurin fluorescence, 20 min; active compounds read high; 1 = vehicle control, 0 substrate-free wells; Mannose-6-phosphate isomerase (Homo sapiens), P34949; AID 1214, 2008; 190,000 compounds, 0.005% hits; activation factor at 20 µM;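 active = activation factor of 2 or more at 20 µM, relative to plate controls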
Diaph inh CS = diaphorase inhibitors and chemical oxidizers, primary screen, counter-screen for diaphorase-coupled primary assays, biochemical, uHTS, resorufin fluorescence | diaphorase resazurin-to-resorufin fluorescence, NADH, 16 min; bacterial (C. kluyveri) enzyme, not human | inhibition, % at 20 µM | 190,000 compounds, 0.69% hits | AID 1217, 2008;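 active = primary screen inhibition at 20 µM above a set limit, cut at about 50% in these data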
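Assay system – diaphorase enzyme from Clostridium kluyveri · Amount – diaphorase 0.14 U/mL (working solution) · Times – reaction incubation of 16 min at room temperature · Controls – No-NADH positive control and DMSO neutral control · Signal – resorufin fluorescence 544/590 nm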
G6PDH counter = L. mesenteroides G6PDH inhibitors, counter-screen for G6PDH-coupled screening assays, biochemical, Leuconostoc mesenteroides enzyme. Purified L. mesenteroides G6PDH, diaphorase/resazurin coupled fluorescence, 45 min. inhibition, % at 5 µM. 200,000 compounds, 0.12% hits. AID 1020, 2008; in the data active = inhibition above about 50%
PMI act hi M6P = human PMI activators, high substrate, primary screen, biochemical, fluorescence intensity, near-saturating mannose 6-phosphate; Mannose-6-phosphate isomerase (Homo sapiens), P34949; coupled PMI enzyme assay, resazurin fluorescence, 20 min; active compounds read high; 1 = untreated enzyme, 0 = substrate-free blank; activation factor at 20 µM; 190,000 compounds, 0.34% hits; AID 1216, 2008;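 active = activation factor of 2 or more at 20 µM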
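Material: human phosphomannose isomerase with PGI, G6PDH, diaphorase coupling enzymes / Reagent: Man-6-P substrate 1.0 mM / Dosing: single compound dose of 20 µM, 1% DMSO final / Incubation: enzyme reaction with compound 20 min at room temperature / Signal: resorufin fluorescence (Ex 544/Em 590 nm) from resazurin via diaphorase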
Hits are given with their value; i = inactive; nt = not tested or not shown.

SMILES	Diaphorase act	ROMK mod	PMI activator	Diaph inh CS	G6PDH counter	PMI act hi M6P
CCOC(=O)Cc1csc(NC(=O)NC2(C(F)(F)F)Oc3cc(Cl)c(Cl)cc3O2)n1	i	i	i	i	51	i
COc1ccc(N2CCC(CNC(=O)Nc3cccc(OC)c3)C2)cc1 (centres undefined)	i	i	i	57	i	i
COC(=O)c1sc(NC(=O)c2cccc([N+](=O)[O-])c2)c(C(N)=O)c1C	i	i	i	i	i	i
Cc1ccc(S(=O)(=O)N/N=C2\C(=O)C3(C)CCC2C3(C)C)cc1 (centres undefined)	i	i	i	i	i	2.1
Fc1ccc(NC(=S)Nc2ccc3nccnc3c2)cc1	i	i	i	64	i	i
CN1/C(=C\C=N\O)C(C)(C)c2ccccc21	i	i	i	i	i	i
CC(C(=O)N1CCCCCC1)c1ccc([N+](=O)[O-])cc1 (centres undefined)	i	i	i	i	i	i
Cc1c(N=Nc2ccc(O)cc2)c(=O)n(-c2ccccc2)n1C	i	i	i	i	i	i
CCC(CC)C(=O)N1CCN(c2ccccc2)CC1	i	i	i	i	i	2.8
O=C(CN1CCN(c2ccc(Cl)cc2)CC1)NCc1ccccc1	i	i	i	86.4	i	i
CS(=O)(=O)c1sc2nc(-c3cccs3)cc(-c3ccccc3)c2c1N	i	nt	i	i	i	2.2
O=C(/C=C1\NC2(CCCC2)Cc2ccccc21)C(=O)N/N=C/c1ccc(O)c(O)c1	i	i	i	74.0	i	i
COc1ccc(O[C@H]2C=C[C@@H](c3ccccc3)O[C@@H]2CO/N=C(\C)CCN2CCc3nc(-c4ccccc4)c(-c4ccccc4)cc3C2)cc1	i	i	i	i	i	i
CC(O)CNc1nc(Cl)c(C#N)s1 (centres undefined)	i	i	i	i	i	i
NC(=O)CSc1nnc(-c2ccc3c(c2)OCO3)o1	i	nt	i	i	i	i
CC(C)Cn1c(N)c(C(=O)COC(=O)c2cccnc2Cl)c(=O)n(C)c1=O	i	i	i	i	i	i
Cc1ccc(CN2CCN(C(=O)c3ccncc3)CC2)cc1	i	i	i	i	i	i
COc1ccc(C(=O)/C=C2\NCC3c4ccccc4CCN3C2=O)cc1 (centres undefined)	i	i	i	i	i	2.4
COC1=C(OC)C(=O)C(CCCCCCCCCCO)=C(C)C1=O	i	nt	i	57	63	i
CCC(=O)N1CCN(c2ccc(NC(=S)NC(=O)COc3ccccc3)cc2)CC1	i	i	i	63.6	i	i
CCOc1cccc(/C=N/NC(=S)Nc2ccccc2[N+](=O)[O-])c1O	i	i	i	i	i	i
Cc1cc(C(=O)COc2cccnc2[N+](=O)[O-])c(C)n1Cc1cccs1	i	i	i	60	i	i
Cc1nn(-c2ccccc2)c(C)c1/C=N/n1c(-c2ccncc2)n[nH]c1=S	i	i	i	79.5	i	i
COc1ccc(NC(=O)C(Cc2ccccc2)n2cccc2)cc1OC (centres undefined)	nt	i	nt	nt	nt	nt
Cc1c(N=C2C=C(Br)C(=O)C(Br)=C2)c(=O)n(-c2ccccc2)n1C	i	i	i	68.6	i	i
SMILES	Diaphorase act	ROMK mod	PMI activator	Diaph inh CS	G6PDH counter	PMI act hi M6P
COCc1cc(CN2CCN(Cc3ccsc3)C(CCO)C2)ccc1OC (centres undefined)	nt	i	nt	nt	i	nt
Cc1cc(C)n(-c2c(C)[nH]c3ccccc23)n1	i	i	i	i	i	i
COc1cc(C2C(C#N)=C(N)Oc3cc(O)ccc32)cc2c1OCO2 (centres undefined)	i	i	i	i	i	i
CCOC(=O)C(=O)NNc1cccc(C)c1C	i	i	i	i	i	2.2
Cn1cc2ccc(N)cc2n1	i	i	i	70.1	53.7	i
COc1ccc(-n2c3c(cc(C(=O)NNc4ccccc4C)c2=O)C(=O)CC(C)(C)C3)cc1	i	i	i	i	i	2
COC(=O)C(NNc1ccccc1C)(NC(=O)c1ccc(F)cc1)C(F)(F)F (centres undefined)	i	i	i	i	i	2.2
O=C1CCN2C=Nc3cccc4ccc1c2c34	i	nt	i	76.6	i	i
CC(=O)Nc1ccc(NC(=O)CSc2nc(C)nc3sc(C)c(C)c23)cc1	i	i	i	i	i	i
CC(C)(C)c1cc(OC(=O)c2ccccc2F)ccc1O	i	nt	i	i	i	i
N#Cc1nc(Cc2cccc3ccccc23)oc1NCCN1CCCCC1	i	-5.58	i	i	i	i
COc1cc(/C=C(\C#N)c2nc3ccccc3s2)cc([N+](=O)[O-])c1O	i	i	i	85	i	i
CSc1cnn(Cc2ccccc2)c(=O)c1SCc1ccccc1	i	i	i	i	i	2.5
Cc1ccc(S(=O)(=O)/N=C2\C(=O)c3ccccc3C([O-])=C2n2cc[n+](CCC(C)C)c2)cc1	i	nt	i	i	53	i
CC1(C(=O)NCC2CCCO2)Oc2cccnc2NC1=O (centres undefined)	i	nt	i	i	i	i
O=[N+]([O-])c1ccc(N=Nc2c(Cl)cc(O)cc2Cl)cc1	nt	-8.77	nt	nt	nt	nt
COc1cccc(-n2c(SCc3cc(=O)oc4cc(O)c(O)cc34)nc3ccccc3c2=O)c1	i	i	i	58.6	i	i
C=CCn1c(=S)[nH]c2scc(-c3ccc(C)o3)c2c1=O	i	7.49	i	i	i	i
Nc1ccc(N(CCO)CCO)cc1	i	i	i	52.8	i	i
O=C(Cc1ccc(Cl)cc1)Oc1cccc2cccnc12	i	i	i	i	63	i
O=C(NCc1ccco1)c1cnn2c(C(F)(F)F)cc(-c3cccs3)nc12	i	i	i	57.9	i	i
COc1ccc(C2CC(c3cccs3)=NN2C(=O)COC(=O)c2cncc(Br)c2)cc1OC (centres undefined)	i	i	i	i	i	i
O=C(N/N=C/C(Br)=C\c1ccccc1)c1n[nH]c2c1CCC2	i	i	i	i	i	i
CCOc1ccccc1NC(=O)c1c(NC(=O)CCC(=O)O)sc2c1CCCCC2	i	i	i	i	i	2.1
CC(C)N(C(=O)Nc1ccc2nccnc2c1)C(C)C	i	i	i	65	i	i
COc1cc(CN2CCC(C(=O)N3CCCC(C)C3)CC2)cc(OC)c1O (centres undefined)	i	i	i	i	52.8	i
CCCCNC(=O)/C(=C\c1ccc([N+](=O)[O-])o1)NC(=O)c1ccccc1	i	i	i	i	i	i
